Assay results from different studies.
Each line is one published result; the experiments were not run side by side.
Target: Serine/threonine-protein kinase TBK1 (TBK1, Homo sapiens, UniProt Q9UHD2)
Sequence (Q9UHD2 1-729, as in one of the studies): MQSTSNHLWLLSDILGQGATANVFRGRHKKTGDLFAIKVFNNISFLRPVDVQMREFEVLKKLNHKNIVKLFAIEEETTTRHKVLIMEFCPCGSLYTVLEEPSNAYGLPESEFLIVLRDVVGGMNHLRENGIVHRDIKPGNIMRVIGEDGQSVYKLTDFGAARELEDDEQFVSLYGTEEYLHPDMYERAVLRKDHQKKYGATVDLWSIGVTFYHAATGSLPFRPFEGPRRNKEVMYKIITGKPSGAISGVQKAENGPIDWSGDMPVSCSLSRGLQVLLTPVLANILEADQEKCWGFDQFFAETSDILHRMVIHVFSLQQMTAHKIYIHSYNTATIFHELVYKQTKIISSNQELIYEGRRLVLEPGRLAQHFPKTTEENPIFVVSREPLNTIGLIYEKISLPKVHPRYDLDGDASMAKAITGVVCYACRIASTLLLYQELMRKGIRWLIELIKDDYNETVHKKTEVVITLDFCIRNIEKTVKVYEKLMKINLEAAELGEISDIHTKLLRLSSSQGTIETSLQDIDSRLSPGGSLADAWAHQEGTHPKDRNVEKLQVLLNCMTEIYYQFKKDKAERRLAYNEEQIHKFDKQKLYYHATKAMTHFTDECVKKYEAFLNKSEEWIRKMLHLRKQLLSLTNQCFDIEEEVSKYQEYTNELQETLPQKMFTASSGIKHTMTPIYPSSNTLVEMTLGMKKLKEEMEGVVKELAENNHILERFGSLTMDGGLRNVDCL

| Structure (SMILES) | test | conditions | quantity | result |
| --- | --- | --- | --- | --- |
| COc1cc(Nc2ncc(F)c(Nc3ccc4c(n3)NC(=O)C(C)(C)O4)n2)cc(OC)c1OC | binding | 10 µM | inhibition | 100% |
| Cn1cc(-c2cccc(N3CCc4c(sc5c4CC(C)(C)C5)C3=O)c2CO)cc(Nc2ccncn2)c1=O | enzyme activity, inhibitor | 1 µM | inhibition | 4% |
| CC(C)(C)c1cc(C=C(C#N)C#N)cc(Br)c1O | enzyme activity, inhibitor | 0.5 µM | remaining activity | 90.2% |
| C#Cc1n[nH]c2c(-c3cn(C(C)c4ccccn4)c(=O)[nH]c3=O)cc(F)cc12 (centres unmarked) | enzyme activity, inhibitor | 1 µM | inhibition | 6.5% |
| N#CC1(c2ccccn2)CCN(Cc2cc(C(=O)O)c(=O)n3ccccc23)CC1 | cell-free assay, competition with immobilised ligand | 1 µM | remaining binding | 98% |
| O=c1[nH]c2ccccc2n1C1CCN(Cc2ccc(-c3[nH]c4cc5ncnc5cc4nc3-c3ccccc3)cc2)CC1 | cell-free assay | 0.5 µM | remaining signal | 92.7% |
| COc1ncccc1-c1cnn2ccc(N3CCN(C(=O)OC(C)C)CC3)nc12 | binding, competition with immobilised ligand | 1 µM | remaining binding | 78% |
| C#Cc1n[nH]c2c(-c3cn([C@@H](C)c4ccccc4)c(=O)[nH]c3=O)cc(F)cc12 | enzyme activity, inhibitor | 0.1 µM | inhibition | 4.4% |
| Cc1nn(C)cc1-c1nc2c(N3CCN(Cc4ccc(Cl)cc4)CC3)c(Cl)cnc2[nH]1 | binding, competition with immobilised ligand | 1 µM | remaining binding | 90% |
| Cn1cc(-c2cc(F)cc(N3CCn4c(cc5c4CCCC5)C3=O)c2CO)cc(Nc2ccc(N3CCN(C4COC4)CC3)cn2)c1=O | enzyme activity, inhibitor | 0.1 µM | inhibition | 18% |
| Cn1cncc1[C@](O)(COc1ccc(C#N)cc1-c1ccc(OC(F)(F)F)cc1)c1ccc(C#N)cc1 | cell-free assay, competition with immobilised ligand | 1 µM | remaining binding | 100% |
